Assay results reported in ChEMBL document CHEMBL1125736, “N-[(omega-amino-1-hydroxyalkyl)phenyl]methanesulfonamide derivatives with class III antiarrhythmic activity” (1991).

How the values were obtained:
[1] = system: Canis familiaris; assay: Conduction time from the His bundle to the onset of ventricular depolarizations was tested in dogs at a dose of 3.0 mg/kg through intravenous administration. (baseline value- 17+/-1 ); type: functional, Canis lupus familiaris, Cardiac ventricle
[2] = system: Canis familiaris; assay: Compound was tested in vivo in dogs at a dose of 0.1 mg/kg through intravenous route and time at which conduction block at the atrioventricular node prevented atrial pacing was recorded.(Base line value-0); type: functional, Canis lupus familiaris
Procedure, shortened: (§1)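 Dogs with myocardial infarction were studied 3-9 days after infarction. They were reanesthetized with pentobarbital, ventilated, and electrodes were placed via thoracotomy; blood gases were monitored. Control ERPs and reproducible inducibility were set by programmed electrical stimulation, then cumulative iv doses were given. Agents were in glass-distilled water or NaOH-neutralized saline (pH 6.7-7.0). Animals were counted per category: NI, nonsustained, sustained, VF, or AV block preventing atrial pacing.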

[3] = system: Canis familiaris; assay: Conduction time from the atrium to His bundle was tested in dogs at a dose of 1.0 mg/kg through intravenous administration. (baseline value- 73+/-3 ); type: functional, Canis lupus familiaris
[4] = system: Canis familiaris; assay: Conduction time for ventricular refractory period of the first premature stimulus was tested in dogs at a dose of 1.0 mg/kg through intravenous administration. (baseline value- 137+/-4); type: functional, Canis lupus familiaris, Cardiac ventricle
[5] = system: Canis familiaris; assay: Conduction time from the His bundle to the onset of ventricular depolarizations was tested in dogs at a dose of 10.0 mg/kg through intravenous administration. (baseline value- 17+/-1 ); type: functional, Canis lupus familiaris, Cardiac ventricle
[6] = species on record: Oryctolagus cuniculus; assay: Tested for rate automaticity measured in beats per minute from unpaced right atria of rabbit heart.; type: functional
Procedure, shortened: (§2)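 Isolated rabbit heart tissues, all from one heart, each its own baseline; 2 h equilibration, perfusate changed every 15 min, basal stimulation 2 Hz between measurements. Exposed to 10^-7, 10^-6 and 10^-5 M drug, 15 min each; values reported at 10^-5 M as percent change from baseline. Drug solutions prepared daily in glass-distilled water. Force and rate recorded on polygraph.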

[7] = system: Canis familiaris; assay: Compound was tested in vivo in dogs at a dose of 3.0 mg/kg through intravenous route and time at which sustained ventricular arrhythmias were induced was recorded.(Base line value-2); type: functional, Canis lupus familiaris, Cardiac ventricle; procedure, shortened: as §1
[8] = species on record: Oryctolagus cuniculus; assay: Tested for effective refractory period measured at a pacing rate of 3 Hz in vitro with rabbit heart tissue preparations.; type: functional; set-up: unit: %; procedure, shortened: as §2
[9] = system: Canis familiaris; assay: Compound was tested in vivo in dogs at a dose of 10 mg/kg through intravenous route and time at which ventricular arrhythmias were not indicible was recorded.(Base line value-5); type: functional, Canis lupus familiaris, Cardiac ventricle; procedure, shortened: as §1
[10] = system: Canis familiaris; assay: Conduction time for ventricular refractory period of the second premature stimulus was tested in dogs at a dose of 10 mg/kg through intravenous administration. (baseline value- 123+/-4); type: functional, Canis lupus familiaris, Cardiac ventricle
[11] = system: Canis familiaris; assay: Compound was tested in vivo in dogs at a dose of 3.0 mg/kg through intravenous route and time at which ventricular fibrillation was induced was recorded.(Base line value-6); type: functional, Canis lupus familiaris, Cardiac ventricle; conditions: in the assay text read “Base line value-3” for “Base line value-6”; procedure, shortened: as §1
[12] = species on record: Oryctolagus cuniculus; assay: Tested for effective refractory period measured at a pacing rate of 1 Hz in vitro with rabbit heart tissue preparations.; type: functional; procedure, shortened: as §2
[13] = system: Canis familiaris; assay: Conduction time from Q wave to T wave of lead II electrocardiogram was tested in dogs at a dose of 3.0 mg/kg through intravenous administration. (baseline value- 352+/-7); type: functional, Canis lupus familiaris
[14] = species on record: Oryctolagus cuniculus; assay: Tested for force of contraction measured in mg at a pacing rate of 2 Hz in vitro with rabbit heart tissue preparations.; type: functional; procedure, shortened: as §2
[15] = system: Canis familiaris; assay: Compound was tested in vivo in dogs at a dose of 10.0 mg/kg through intravenous route and time at which conduction block at the atrioventricular node prevented atrial pacing was recorded.(Base line value-0); type: functional, Canis lupus familiaris; procedure, shortened: as §1
[16] = system: Canis familiaris; assay: Compound was tested in vivo in dogs at a dose of 1.0 mg/kg through intravenous route and time at which conduction block at the atrioventricular node prevented atrial pacing was recorded.(Base line value-0); type: functional, Canis lupus familiaris; procedure, shortened: as §1
[17] = system: Canis familiaris; assay: Compound was tested in vivo in dogs at a dose of 1.0 mg/kg through intravenous route and time at which nonsustained ventricular arrhythmias were induced was recorded.(Base line value-0); type: functional, Canis lupus familiaris, Cardiac ventricle; procedure, shortened: as §1
[18] = system: Canis familiaris; assay: Conduction time for ventricular refractory period of the first premature stimulus was tested in dogs at a dose of 3.0 mg/kg through intravenous administration. (baseline value- 137+/-4); type: functional, Canis lupus familiaris, Cardiac ventricle
[19] = system: Canis familiaris; assay: Conduction time for ventricular refractory period of the first premature stimulus was tested in dogs at a dose of 10.0 mg/kg through intravenous administration. (baseline value- 137+/-4); type: functional, Canis lupus familiaris, Cardiac ventricle
[20] = system: Canis familiaris; assay: Compound was tested in vivo in dogs at a dose of 10.0 mg/kg through intravenous route and time at which nonsustained ventricular arrhythmias were induced was recorded.(Base line value-1); type: functional, Canis lupus familiaris, Cardiac ventricle; procedure, shortened: as §1
[21] = system: Canis familiaris; assay: Conduction time from the atrium to His bundle was tested in dogs at a dose of 3.0 mg/kg through intravenous administration. (baseline value 73+/-3 ); type: functional, Canis lupus familiaris
[22] = system: Canis familiaris; assay: Compound was tested in vivo in dogs at a dose of 0.3 mg/kg through intravenous route and time at which conduction block at the atrioventricular node prevented atrial pacing was recorded.(Base line value-0); type: functional, Canis lupus familiaris; procedure, shortened: as §1
[23] = system: Canis familiaris; assay: Conduction time from the atrium to His bundle was tested in dogs at a dose of 10.0 mg/kg through intravenous administration. (baseline value- 73+/-3 ); type: functional, Canis lupus familiaris
[24] = system: Canis familiaris; assay: Compound was tested in vivo in dogs at a dose of 1.0 mg/kg through intravenous route and time at which sustained ventricular arrhythmias were induced was recorded.(Base line value-2); type: functional, Canis lupus familiaris, Cardiac ventricle; procedure, shortened: as §1
[25] = system: Canis familiaris; assay: Conduction time for ventricular refractory period of the second premature stimulus was tested in dogs at a dose of 3.0 mg/kg through intravenous administration. (baseline value- 123+/-4); type: functional, Canis lupus familiaris, Cardiac ventricle
[26] = system: Canis familiaris; assay: Compound was tested in vivo in dogs at a dose of 1.0 mg/kg through intravenous route and time at which ventricular arrhythmias were not indicible was recorded.(Base line value-5); type: functional, Canis lupus familiaris, Cardiac ventricle; procedure, shortened: as §1
[27] = system: Canis familiaris; assay: Compound was tested in vivo in dogs at a dose of 10.0 mg/kg through intravenous route and time at which ventricular fibrillation was induced was recorded.(Base line value-6); type: functional, Canis lupus familiaris, Cardiac ventricle; conditions: in the assay text read “Base line value-3” for “Base line value-6”; procedure, shortened: as §1
[28] = system: Canis familiaris; assay: Compound was tested in vivo in dogs at a dose of 3.0 mg/kg through intravenous route and time at which nonsustained ventricular arrhythmias were induced was recorded.(Base line value-1); type: functional, Canis lupus familiaris, Cardiac ventricle; conditions: in the assay text read “Base line value-0” for “Base line value-1”; procedure, shortened: as §1
[29] = system: Canis familiaris; assay: Conduction time for ventricular refractory period of the second premature stimulus was tested in dogs at a dose of 1.0 mg/kg through intravenous administration. (baseline value- 123+/-4); type: functional, Canis lupus familiaris, Cardiac ventricle
[30] = system: Canis familiaris; assay: Compound was tested in vivo in dogs at a dose of 3.0 mg/kg through intravenous route and number of animals in which ventricular arrhythmias were not inducible was recorded.(Base line value-5)
[31] = system: Canis familiaris; assay: Compound was tested in vivo in dogs at a dose of 1.0 mg/kg through intravenous route and time at which ventricular fibrillation was induced was recorded.(Base line value-3); type: functional, Canis lupus familiaris, Cardiac ventricle; procedure, shortened: as §1
[32] = system: Canis familiaris; assay: Conduction time from Q wave to T wave of lead II electrocardiogram was tested in dogs at a dose of 10 mg/kg through intravenous administration. (baseline value- 352+/-7); type: functional, Canis lupus familiaris
[33] = system: Canis familiaris; assay: Compound was tested in vivo in dogs at a dose of 3.0 mg/kg through intravenous route and time at which conduction block at the atrioventricular node prevented atrial pacing was recorded.(Base line value-0); type: functional, Canis lupus familiaris; procedure, shortened: as §1
[34] = system: Canis familiaris; assay: Conduction time from the His bundle to the onset of ventricular depolarizations was tested in dogs at a dose of 1.0 mg/kg through intravenous administration. (baseline value- 17+/-1 ); type: functional, Canis lupus familiaris, Cardiac ventricle
[35] = species on record: Oryctolagus cuniculus; assay: Tested for conduction time measured at a pacing rate of 1 Hz in vitro with rabbit heart tissue preparations.; type: functional; procedure, shortened: as §2
[36] = system: Canis familiaris; assay: Compound was tested in vivo in dogs at a dose of 10.0 mg/kg through intravenous route and time at which sustained ventricular arrhythmias were induced was recorded.(Base line value-2); type: functional, Canis lupus familiaris, Cardiac ventricle; procedure, shortened: as §1
[37] = system: Canis familiaris; assay: Conduction time from Q wave to T wave of lead II electrocardiogram was tested in dogs at a dose of 1.0 mg/kg through intravenous administration. (baseline value- 352+/-7); type: functional, Canis lupus familiaris

Q: Which Time [1] does the source give for CC(C)NCC(O)c1ccc(NS(C)(=O)=O)cc1.Cl (configuration not stated) [SOTALOL HYDROCHLORIDE] here?
A: The Time was 39 ms.

Q: What about the Time [2] of the same molecule?
A: Its Time is 0 animals.

Q: And the Time [3]?
A: Its Time is 77 ms.

Q: What about the Time [4] of the same molecule?
A: Its Time is 145 ms.

Q: And the Time [5]?
A: The Time was 42 ms.

Q: What about the Rate [6] of the same molecule?
A: The Rate was -10.

Q: And the Time [7]?
A: Its Time is 1 animals.

Q: What about the ERP3 [8] of the same molecule?
A: Its ERP3 is 4.9.

Q: What about the Time [9] of the same molecule?
A: Its Time is 5 animals.

Q: And the Time [10]?
A: The Time was 141 ms.

Q: And the Time [11]?
A: The Time was 0 animals.

Q: And the ERP1 [12]?
A: Its ERP1 is 7.3.

Q: What about the Time [13] of the same molecule?
A: Its Time is 197 ms.

Q: And the FOC [14]?
A: The FOC was 6.

Q: What about the Time [15] of the same molecule?
A: Its Time is 4 animals.

Q: What about the Time [16] of the same molecule?
A: The Time was 0 animals.

Q: What about the Time [17] of the same molecule?
A: Its Time is 0 animals.

Q: What about the Time [18] of the same molecule?
A: Its Time is 152 ms.

Q: And the Time [19]?
A: Its Time is 157 ms.

Q: What about the Time [20] of the same molecule?
A: The Time was 1 animals.

Q: And the Time [21]?
A: The Time was 90 ms.

Q: And the Time [22]?
A: Its Time is 0 animals.

Q: And the Time [23]?
A: Its Time is 107 ms.

Q: What about the Time [24] of the same molecule?
A: Its Time is 2 animals.

Q: What about the Time [25] of the same molecule?
A: The Time was 138 ms.

Q: What about the Time [26] of the same molecule?
A: Its Time is 8 animals.

Q: What about the Time [27] of the same molecule?
A: The Time was 0 animals.

Q: What about the Time [28] of the same molecule?
A: The Time was 2 animals.

Q: And the Time [29]?
A: The Time was 126 ms.

Q: And the Number of animals not inducible [30]?
A: The Number of animals not inducible was 7 animals.

Q: What about the Time [31] of the same molecule?
A: Its Time is 0 animals.

Q: What about the Time [32] of the same molecule?
A: The Time was 181 ms.

Q: What about the Time [33] of the same molecule?
A: Its Time is 0 animals.

Q: And the Time [34]?
A: The Time was 40 ms.

Q: And the CT1 [35]?
A: Its CT1 is -11.7.

Q: And the Time [36]?
A: The Time was 0 animals.

Q: What about the Time [37] of the same molecule?
A: The Time was 197 ms.
